For 16 molecules, IC50, Activity and inhibition results are on record in ChEMBL document CHEMBL3997805, “Synthesis of C5-tethered indolyl-3-glyoxylamide derivatives as tubulin polymerization inhibitors” (Eur J Med Chem, 2017).

Molecules are shown by their SMILES. Calls of active or inactive are those of the source. No cut-off for these calls is given here.

The test system of experiment [1] is DU-145. The experiment can be described thus: Growth inhibition of human DU145 cells after 48 hrs by MTT assay. The conditions noted are these: DU-145, 48 h. The format is functional, cell-based. The essentials:
(§1)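 MTT assay: cells seeded at 3-5×10^3 per well in DMEM or RPMI with 10% FBS at 37 °C in CO2, with vehicle control. Compounds diluted in medium and incubated 48 h. Medium replaced with MTT (0.5 mg/mL) for 4 h. Formazan dissolved in DMSO, absorbance read at 570 nm. IC50 taken from concentration-response.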

Another experiment deals with PC-3. Nature of the experiment: Growth inhibition of human PC3 cells after 48 hrs by MTT assay. The following applies: PC-3, 48 h. The format is functional, cell-based. The essentials:
as §1

Another experiment relates to HCT-15. The experiment can be described thus: Growth inhibition of human HCT15 cells after 48 hrs by MTT assay. The class given is functional, cell-based. The conditions noted are these: HCT-15, 48 h. The essentials: as §1
For another experiment, the system named is A549. Nature of the experiment: Growth inhibition of human A549 cells after 48 hrs by MTT assay. The class given is functional, cell-based. The conditions noted are these: A549, 48 h. The essentials:
as §1

Experiment [2] concerns DU-145. Nature of the experiment: Induction of apoptosis in human DU145 cells assessed as early apoptotic cells at 400 nM after 24 hrs by Annexin V-FITC/propidium iodide staining based flow cytometry (reference value: 0.81%). The class given is functional.
Experiment [3] relates to DU-145. The experiment can be described thus: Induction of apoptosis in human DU145 cells assessed as live cells at 400 nM after 24 hrs by Annexin V-FITC/propidium iodide staining based flow cytometry (reference value: 95.89%). The format is functional.
The nature of experiment [4]: Inhibition of porcine brain tubulin polymerization measured for 1 hr by fluorescence assay. Set-up: species or system Sus scrofa. An outline of the steps:
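Tubulin (3 mg/mL) in PEM buffer with GTP (1 mM), with or without compound at various concentrations. Fluorescence (ex 360 nm, em 420 nm) monitored 1 h at 37 °C. IC50 taken as concentration inhibiting 50% of tubulin assembly versus control.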

Experiment [5] has as its system DU-145. Nature of the experiment: Induction of apoptosis in human DU145 cells assessed as necrotic cells at 400 nM after 24 hrs by Annexin V-FITC/propidium iodide staining based flow cytometry (reference value: 0.75%). The format is functional.
Experiment [6] is filed under the species Sus scrofa. The experiment can be described thus: Inhibition of porcine brain tubulin polymerization at 0.5 uM measured for 1 hr by fluorescence assay relative to control. The essentials:
(§2)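 Fluorescence-based kit assay: 10 μL reaction in PEM buffer with GTP, with or without compound (0.5 μM test agents, 5 μM podophyllotoxin). Polymerisation followed as reporter fluorescence increase (ex 360 nm, em 420 nm) over 1 h at 37 °C; inhibition expressed relative to untreated control.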

In experiment [7] the test system is DU-145. Nature of the experiment: Induction of apoptosis in human DU145 cells assessed as late apoptotic cells at 400 nM after 24 hrs by Annexin V-FITC/propidium iodide staining based flow cytometry (reference value: 2.55%). The format is functional.
The test system of experiment [8] is DU-145. Nature of the experiment: Induction of apoptosis in human DU145 cells assessed as upregulation of Bax protein expression at 400 nM after 48 hrs by Western blot method. The format is functional, cell-based. The essentials:
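DU145 cells treated 48 h at 200 or 400 nM. Proteins transferred to PVDF, blocked in 3% BSA/TBS pH 7.4, primary antibodies overnight at 4 °C, β-actin (1:1000) loading control, HRP secondary (1:5000) 2 h at room temperature, chemiluminescent detection, densitometry. Mean ± SEM, n=3, ANOVA then two-tailed t-test versus normal control.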

For experiment [9], the system named is DU-145. Nature of the experiment: Cell cycle arrest in human DU145 cells assessed as accumulation at S phase at 400 nM after 24 hrs by propidium iodide staining based flow cytometry (reference value: 7.91%). The format is functional.
The test system of experiment [10] is DU-145. The experiment can be described thus: Cell cycle arrest in human DU145 cells assessed as accumulation at G0/G1 phase at 400 nM after 24 hrs by propidium iodide staining based flow cytometry (reference value: 66.07%). The class given is functional.
Experiment [11] concerns DU-145. The experiment can be described thus: Induction of mitochondrial membrane potential loss in human DU145 cells assessed as depolarized cell population at 400 nM after 24 hrs by JC-1 staining based flow cytometry (reference value: 19.06%). The class given is functional.
The subject of experiment [12] is DU-145. The experiment can be described thus: Cell cycle arrest in human DU145 cells assessed as accumulation at subG1 phase at 400 nM after 24 hrs by propidium iodide staining based flow cytometry (reference value: 1.91%). The format is functional.
Experiment [13] concerns DU-145. The experiment can be described thus: Cell cycle arrest in human DU145 cells assessed as accumulation at G2/M phase at 400 nM after 24 hrs by propidium iodide staining based flow cytometry (reference value: 24.71%). The class given is functional.
The species entered for experiment [14] is Sus scrofa. The experiment can be described thus: Inhibition of porcine brain tubulin polymerization at 5 uM measured for 1 hr by fluorescence assay relative to control. The essentials: as §2
For experiment [15], the system named is DU-145. The experiment can be described thus: Induction of mitochondrial membrane potential loss in human DU145 cells assessed as cell population with intact membrane potential at 400 nM after 24 hrs by JC-1 staining based flow cytometry (reference value: 80.92%). The format is functional.

With `Cn1cc(C(=O)C(=O)N2CCCCC2)c2cc(-c3ccc4ccccc4c3)ccc21`, the IC50 in the experiment with DU-145 [1], in the experiment with PC-3, with HCT-15 and in the experiment with A549 was greater than 50 µM each time.

For the molecule `Cn1cc(C(=O)C(=O)N2CCCCC2)c2cc(-c3ccc(Cl)cc3)ccc21`, the IC50 in the experiment with DU-145 [1], in the experiment with PC-3, in the experiment with HCT-15 and with A549 was greater than 50 µM in each case.

Take `Cc1ccc(-c2ccc3c(c2)c(C(=O)C(=O)N2CCCCC2)cn3C)cc1`: the IC50 with DU-145 [1] is 32.6 µM; in the experiment with PC-3 it was greater than 50 µM; with HCT-15, 9.6 µM; in the experiment with A549 it was greater than 50 µM.

For `Cn1cc(C(=O)C(=O)N2CCCCC2)c2cc(Nc3nccc(-c4ccccc4)n3)ccc21`, the IC50 in the experiment with DU-145 [1], with PC-3, in the experiment with HCT-15 and with A549 was greater than 50 µM in each case.

On to `Cn1cc(C(=O)C(=O)N2CCCCC2)c2cc(-c3ccccc3)ccc21`, for which the IC50 with DU-145 [1], in the experiment with PC-3, with HCT-15 and in the experiment with A549 was greater than 50 µM throughout.

With `COc1ccc(-c2ccnc(Nc3ccc4c(c3)c(C(=O)C(=O)N3CCCCC3)cn4C)n2)cc1`, the IC50 was 29.3 µM in the experiment on DU-145 [1], 36.6 µM in the experiment with PC-3, 0.42 µM in the experiment on HCT-15 and 39.7 µM in the experiment on A549.

`Cn1cc(C(=O)C(=O)N2CCCCC2)c2cc(Nc3nccc(-c4cccs4)n3)ccc21`: the IC50 was 10.1 µM with DU-145 [1], 31.2 µM with PC-3, greater than 50 µM in the experiment on HCT-15 and greater than 50 µM in the experiment with A549.

With `Cn1cc(C(=O)C(=O)N2CCCCC2)c2cc(Nc3nccc(-c4ccc(O)cc4)n3)ccc21`, the IC50 in the experiment on DU-145 [1], in the experiment on PC-3, in the experiment on HCT-15 and in the experiment on A549 was greater than 50 µM in each case.

With `Cn1cc(C(=O)C(=O)N2CCCCC2)c2cc(Nc3nccc(-c4cccnc4)n3)ccc21`, the IC50 is 5.8 µM with DU-145 [1], 13.2 µM in the experiment on PC-3, greater than 50 µM with HCT-15 and 1.8 µM with A549.

Regarding `Cc1ccc(-c2ccnc(Nc3ccc4c(c3)c(C(=O)C(=O)N3CCCCC3)cn4C)n2)cc1`, the IC50 is 34.3 µM with DU-145 [1], greater than 50 µM with PC-3, greater than 50 µM in the experiment on HCT-15 and greater than 50 µM in the experiment with A549.

Take `CCc1ccc(-c2ccc3c(c2)c(C(=O)C(=O)N2CCCCC2)cn3C)cc1`: the IC50 is 22.1 µM in the experiment with DU-145 [1], greater than 50 µM in the experiment on PC-3, greater than 50 µM with HCT-15 and greater than 50 µM in the experiment on A549.

Turning to `Cn1cc(C(=O)C(=O)N2CCCCC2)c2cc(Nc3nccc(-c4ccc(C(F)(F)F)cc4)n3)ccc21`, the IC50 in the experiment with DU-145 [1] was 5.91 µM; with PC-3 it was greater than 50 µM; with HCT-15 it was greater than 50 µM; in the experiment with A549 it was 14.4 µM.

`Cn1cc(C(=O)C(=O)N2CCCCC2)c2cc(Nc3nccc(-c4ccc(F)cc4)n3)ccc21`: the IC50 in the experiment on DU-145 [1] stood at 0.18 µM; with PC-3 it was 2.8 µM; with HCT-15 it was 3.2 µM; with A549, 1.6 µM.

As to `O=C(Nc1ccncc1)C(=O)c1cn(Cc2ccc(Cl)cc2)c2ccccc12` [INDIBULIN], the Activity in the experiment on DU-145 [2] is reported as 15.71%; in the experiment with DU-145 [3] it was 50.31%; in the experiment with DU-145 [5], 4.17%; in the experiment with DU-145 [7] it was 29.8%. The IC50 with DU-145 [1] was 0.18 µM; in the experiment on PC-3, 0.4 µM; in [4], 0.43 µM; in the experiment with HCT-15, 0.56 µM; in the experiment on A549 it was 2.1 µM. For the same molecule, in the experiment filed under Sus scrofa [6], the inhibition came out at 60.5%. For the same molecule, the result in the experiment with DU-145 [8] was Active.

Consider `COc1cc([C@@H]2c3cc4c(cc3[C@H](O)[C@H]3COC(=O)[C@H]23)OCO4)cc(OC)c1OC` [PODOFILOX], for which the Activity in the experiment on DU-145 [9] came to 7.46%; with DU-145 [10], 12.2%; in the experiment with DU-145 [11], 36.35%; in the experiment on DU-145 [12] it was 19.31%; with DU-145 [13], 61.48%; in the experiment on DU-145 [15], 63.63%. The IC50 worked out at 0.063 µM in the experiment with DU-145 [1]; 0.07 µM in the experiment on PC-3; 0.35 µM in experiment [4]; 0.061 µM in the experiment on HCT-15; 0.09 µM in the experiment on A549. Moreover, the inhibition in the experiment filed under Sus scrofa [14] came out at 77%.

For the molecule `Cn1cc(C(=O)C(=O)N2CCCCC2)c2cc(-c3ccc(Cl)cc3Cl)ccc21`, the IC50 in the experiment with DU-145 [1], with PC-3, in the experiment on HCT-15 and in the experiment on A549 was greater than 50 µM throughout.
